The nature of data set [1]: Inhibition of pyroglutamylaminopeptidase at a dose of 8.32 mM relative to Pyrrolidin-2-one-CO-Gly-Ile. As to conditions: 8320 µM. In short, it runs like this: (§1)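 Enzyme purchased commercially, 5.5 units per digestion in pH 8.0 phosphate deblocking buffer (5% glycerol, 5 mM DTT, 10 mM EDTA, N2/Ar-purged). Preincubated 3 min at 37 °C, then substrate plus Leu internal standard added with the inhibitor at the stated level and digested 180 min at 37 °C. Gly-Ile released was quantitated by amino acid analysis. Values are cleavage relative to the uninhibited digest (set to 1.0), from a single experiment.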

Data set [2] can be described thus: Inhibition of pyroglutamylaminopeptidase at a dose of 16.64 mM relative to 2-Oxo-hexahydro-pyrimidine-4-carboxylic acid. Particulars: 16640 µM. In short, it runs like this: as §1
Data set [3] is described as follows: Inhibition of pyroglutamylaminopeptidase at a dose of 16.64 mM relative to Pyrrolidin-2-one-CO-Gly-Ile. Particulars: 16640 µM. In short, it runs like this:
as §1

Data set [4] in a line: Inhibition of pyroglutamylaminopeptidase at a dose of 8.32 mM relative to 2-Oxo-hexahydro-pyrimidine-4-carboxylic acid. Particulars: 8320 µM. In short, it runs like this: as §1
A short description of data set [5]: Inhibition of pyroglutamylaminopeptidase at a dose of 6.51 mM relative to Pyrrolidin-2-one-CO-Gly-Ile. As to conditions: 6510 µM. In short, it runs like this: as §1
A short description of data set [6]: Inhibition of pyroglutamylaminopeptidase at a dose of 6.51 mM relative to 2-Oxo-hexahydro-pyrimidine-4-carboxylic acid. As to conditions: 6510 µM. In short, it runs like this: as §1
Data set [7] is described as follows: Inhibition of pyroglutamylaminopeptidase at a dose of 13.02 mM relative to Pyrrolidin-2-one-CO-Gly-Ile. Particulars: 13020 µM. In short, it runs like this: as §1
Data set [8] is described as follows: Inhibition of pyroglutamylaminopeptidase at a dose of 13.02 mM relative to 2-Oxo-hexahydro-pyrimidine-4-carboxylic acid. As to conditions: 13020 µM. In short, it runs like this:
as §1

Turning to `O=C1NCCC(C(=O)O)N1` (configuration not stated), the Hydrolysis rate in data set [1] is reported as 0.889; in data set [2], 0.752; in data set [3], 0.884; in data set [4], 0.86.

As to `O=C1NCC(C(=O)O)N1` (configuration not stated), the Hydrolysis rate is 0.854 in data set [5], 0.533 in data set [6], 0.707 in data set [7] and 0.308 in data set [8].

With `O=C1CC[C@@H](C(=O)O)N1` [PIDOLIC ACID], the Hydrolysis rate in data set [5] came out at 0.586; in data set [6] it was 0.206; in data set [7], 0.333; in data set [8], 0.093.

The values above are taken from ChEMBL document CHEMBL1123060, “Substrate specificity of pyroglutamylaminopeptidase” (J Med Chem, 1985).
